ChEMBL document CHEMBL5338764, “Prodrug Strategies for the Development of β-l-5-((E)-2-Bromovinyl)-1-((2S,4S)-2-(hydroxymethyl)-1,3-(dioxolane-4-yl))uracil (l-BHDU) against Varicella Zoster Virus (VZV)” (J Med Chem, 2023)
Blank lines part the entries; values can stand above or below the molecule they belong to.

Key:
[1] = Selectivity index, ratio of CC50 for human ARPE-19 cells to EC50 for VZV infected human ARPE-19 cells; type: toxicity; settings: VZV infected ARPE-19 cells, read-out: Selectivity Index
Human alphaherpesvirus 3 [2] = assay: Antiviral activity against VZV expressing ORF57-TS mutant infected human ARPE-19 cells assessed as reduction in viral replication treated for 72 hrs by bioluminescence imaging analysis; type: functional, organism-based; settings: Human alphaherpesvirus 3, ARPE-19, 72 h
[3] = Stability of compound in gastric juice; type: ADME; settings: simulated gi fluid
[4] = Stability of compound in intestinal juice; type: ADME; settings: simulated gi fluid
[5] = Prodrug conversion in mouse liver homogenate assessed as concentration of L-BHDU formation at 0.3 ug/ml measured immediately by LC-MS/MS analysis; type: ADME, tissue-based; settings: dose 0.3 µg/ml
Summary of the method: (§1)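 Liver homogenate from untreated BALB/c mice was spiked with prodrug at 0.3 μg/mL, with azidothymidine internal standard at 20 ng/mL final, and incubated at 37 °C. Reactions were stopped with 2 volumes of methanol at 0, 2, 4, 10, 30 and 60 min. Supernatants were dried and reconstituted in 50% methanol. Prodrug, L-BHDU and L-BHDU-MP were quantified by LC-MS/MS against calibration curves.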

[6] = Prodrug conversion in mouse liver homogenate assessed as concentration of L-BHDU formation at 0.3 ug/ml measured after 2 mins by LC-MS/MS analysis; type: ADME, tissue-based; settings: dose 0.3 µg/ml; summary of the method: as §1
[7] = Prodrug conversion in mouse liver homogenate assessed as concentration of L-BHDU formation at 0.3 ug/ml measured after 4 mins by LC-MS/MS analysis; type: ADME, tissue-based; settings: dose 0.3 µg/ml; summary of the method: as §1
[8] = Prodrug conversion in mouse liver homogenate assessed as concentration of L-BHDU formation at 0.3 ug/ml measured after 10 mins by LC-MS/MS analysis; type: ADME, tissue-based; settings: dose 0.3 µg/ml; summary of the method: as §1
[9] = Prodrug conversion in mouse liver homogenate assessed as concentration of L-BHDU formation at 0.3 ug/ml measured after 30 mins by LC-MS/MS analysis; type: ADME, tissue-based; settings: 0.5 h, dose 0.3 µg/ml; summary of the method: as §1
[10] = Prodrug conversion in mouse liver homogenate assessed as concentration of L-BHDU formation at 0.3 ug/ml measured after 60 mins by LC-MS/MS analysis; type: ADME, tissue-based; settings: in vitro, 1 h; summary of the method: as §1
[11] = Stability in mouse liver homogenate assessed as compound remaining at 0.3 ug/ml measured immediately by LC-MS/MS analysis; type: ADME, tissue-based; settings: tissue homogenate, dose 0.3 µg/ml; summary of the method: as §1
[12] = Stability in mouse liver homogenate assessed as compound remaining at 0.3 ug/ml measured after 2 mins by LC-MS/MS analysis; type: ADME, tissue-based; settings: tissue homogenate, dose 0.3 µg/ml; summary of the method: as §1
[13] = Stability in mouse liver homogenate assessed as compound remaining at 0.3 ug/ml measured after 4 mins by LC-MS/MS analysis; type: ADME, tissue-based; settings: tissue homogenate, dose 0.3 µg/ml; summary of the method: as §1
[14] = Stability in mouse liver homogenate assessed as compound remaining at 0.3 ug/ml measured after 10 mins by LC-MS/MS analysis; type: ADME, tissue-based; settings: tissue homogenate, dose 0.3 µg/ml; summary of the method: as §1
[15] = Stability in mouse liver homogenate assessed as compound remaining at 0.3 ug/ml measured after 30 mins by LC-MS/MS analysis; type: ADME, tissue-based; settings: tissue homogenate, 0.5 h, dose 0.3 µg/ml; summary of the method: as §1
[16] = Prodrug conversion in BALB/c mouse assessed as concentration of L-BHDU formation at 22.5 mg/kg, po via gavage measured immediately by LC-MS/MS analysis; type: ADME, organism-based; settings: in vivo
[17] = Prodrug conversion in BALB/c mouse assessed as concentration of L-BHDU formation at 22.5 mg/kg, po via gavage measured after 20 mins by LC-MS/MS analysis; type: ADME, organism-based; settings: in vivo
Summary of the method: (§2)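 BALB/c mice of both sexes (N = 15 per sex per group) received a single oral gavage dose: 11.4 mg/kg L-BHDU or an equimolar 22.5 mg/kg of the POM prodrug, in Cremophor–DMSO–saline (1:1:8). Three mice per group were bled by cardiac puncture under isoflurane at 20, 40, 60 and 120 min into heparin. Plasma (AZT internal standard, 20 ng/mL) was methanol-precipitated and L-BHDU quantified by LC-MS/MS (negative ESI).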

[18] = Prodrug conversion in BALB/c mouse assessed as concentration of L-BHDU formation at 22.5 mg/kg, po via gavage measured after 40 mins by LC-MS/MS analysis; type: ADME, organism-based; settings: in vivo; summary of the method: as §2
[19] = Prodrug conversion in BALB/c mouse assessed as concentration of L-BHDU formation at 22.5 mg/kg, po via gavage measured after 60 mins by LC-MS/MS analysis; type: ADME, organism-based; settings: in vivo, 1 h; summary of the method: as §2
[20] = Prodrug conversion in BALB/c mouse assessed as concentration of L-BHDU formation at 22.5 mg/kg, po via gavage measured after 120 mins by LC-MS/MS analysis; type: ADME, organism-based; settings: in vivo, 2 h; summary of the method: as §2
[21] = Prodrug conversion in BALB/c mouse assessed as AUC of L-BHDU at 22.5 mg/kg, po via gavage measured upto 120 mins by LC-MS/MS analysis; type: ADME, organism-based; set-up: time < 120 min, dose 22.5 mg/kg, route po; settings: in vivo, 2 h; summary of the method: as §2
[22] = Prodrug conversion in BALB/c mouse assessed as Tmax of L-BHDU at 22.5 mg/kg, po via gavage measured upto 120 mins by LC-MS/MS analysis; type: ADME, organism-based; settings: in vivo, 2 h; summary of the method: as §2
[23] = Prodrug conversion in BALB/c mouse assessed as Cmax of L-BHDU at 22.5 mg/kg, po via gavage measured upto 120 mins by LC-MS/MS analysis; type: ADME, organism-based; set-up: dose 22.5 mg/kg, time < 120 min, route po; settings: in vivo, 2 h; summary of the method: as §2
Human alphaherpesvirus 3 [24] = assay: Antiviral activity against VZV infected human ARPE-19 cells assessed as reduction in viral replication treated for 72 hrs by bioluminescence imaging analysis; type: functional, organism-based; settings: Human alphaherpesvirus 3, ARPE-19, 72 h
[25] = Cytotoxicity against human ARPE-19 cells assessed as reduction in cell viability treated for 72 hrs by neutral red assay; type: toxicity, cell-based
Summary of the method: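 ARPE-19 cells (DMEM, 10% heat-inactivated FBS, penicillin-streptomycin, amphotericin B; used within 30 passages) seeded 3 d, then exposed 72 h to a concentration range, higher than in antiviral runs, under the same conditions. Viability read by neutral red dye uptake; staurosporine as cell-death control. […] DMSO stocks diluted in DMSO and/or medium.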

Human alphaherpesvirus 3 [26] = assay: Antiviral activity against VZV expressing ORF57-Luc infected human ARPE-19 cells assessed as reduction in viral replication treated for 72 hrs by bioluminescence imaging analysis; type: functional, organism-based; settings: Human alphaherpesvirus 3, ARPE-19, 72 h
Human alphaherpesvirus 3 [27] = assay: Antiviral activity against VZV expressing ORF57-TK mutant infected human ARPE-19 cells assessed as reduction in viral replication treated for 72 hrs by bioluminescence imaging analysis; type: functional, organism-based; settings: Human alphaherpesvirus 3, ARPE-19, 72 h
Human alphaherpesvirus 3 [28] = assay: Antiviral activity against VZV expressing ORF57-TKTS mutant infected human ARPE-19 cells assessed as reduction in viral replication treated for 72 hrs by bioluminescence imaging analysis; type: functional, organism-based; settings: Human alphaherpesvirus 3, ARPE-19, 72 h
[29] = Cytotoxicity against HFF cells assessed as reduction in cell viability; type: toxicity, cell-based; settings: human
Human alphaherpesvirus 3 [30] = assay: Antiviral activity against VZV infected HFF cells assessed as reduction in viral replication; type: functional, organism-based; settings: Human alphaherpesvirus 3, HFF
HFF = assay: Cytotoxicity against HFF cells assessed as cell growth inhibition upto 200 uM; type: toxicity, cell-based; settings: human
[31] = Selectivity index, ratio of CC50 for HFF cells to EC50 for VZV infected HFF cells; type: toxicity; settings: human, read-out: Selectivity Index
[32] = Drug concentration in BALB/c mouse plasma at 11.4 mg/kg, po via gavage measured after 20 mins by LC-MS/MS analysis; type: ADME, organism-based; summary of the method: as §2
[33] = Drug concentration in BALB/c mouse plasma at 11.4 mg/kg, po via gavage measured after 40 mins by LC-MS/MS analysis; type: ADME, organism-based; summary of the method: as §2
[34] = Drug concentration in BALB/c mouse plasma at 11.4 mg/kg, po via gavage measured after 60 mins by LC-MS/MS analysis; type: ADME, organism-based; summary of the method: as §2

SMILES: NCC(=O)OC[C@H]1OC[C@@H](n2cc(/C=C/Br)c(=O)[nH]c2=O)O1
selectivity ratio [1]: > 2130

SMILES: CC(C)C[C@H](N)C(=O)OC[C@H]1OC[C@@H](n2cc(/C=C/Br)c(=O)[nH]c2=O)O1
selectivity ratio [1]: > 2420

SMILES: NC(=O)CC[C@H](N)C(=O)OC[C@H]1OC[C@@H](n2cc(/C=C/Br)c(=O)[nH]c2=O)O1
selectivity ratio [1]: > 794

SMILES: CC(C)(C)C(=O)OCOP(=O)(OCOC(=O)C(C)(C)C)OC[C@H]1OC[C@@H](n2cc(/C=C/Br)c(=O)[nH]c2=O)O1
EC50 (Human alphaherpesvirus 3 [2]): 0.001 µM
selectivity ratio [1]: > 2810
Stability [3]: Stable
Stability [4]: Stable
Drug metabolism [5]: 0.016 µg/mL
Drug metabolism [6]: 0.055 µg/mL
Drug metabolism [7]: 0.142 µg/mL
Drug metabolism [8]: 0.359 µg/mL
Drug metabolism [9]: 1.385 µg/mL
Drug metabolism [10]: 1.961 µg/mL
Stability [11]: 0.599 µg/mL
Stability [12]: 3.094 µg/mL
Stability [13]: 4.569 µg/mL
Stability [14]: 4.488 µg/mL
Stability [15]: 3.777 µg/mL
Drug metabolism [16]: 0 µg/mL
Drug metabolism [17]: 8.69 µg/mL
Drug metabolism [18]: 14.044 µg/mL
Drug metabolism [19]: 13.543 µg/mL
Drug metabolism [20]: 10.608 µg/mL
AUC [21]: 1680 µg·min/mL
Tmax [22]: 40 min
Cmax [23]: 10600 ng/mL

SMILES: N[C@H](Cc1ccccc1)C(=O)OC[C@H]1OC[C@@H](n2cc(/C=C/Br)c(=O)[nH]c2=O)O1
selectivity ratio [1]: > 3480

SMILES: C[C@@H](N)C(=O)OC[C@H]1OC[C@@H](n2cc(/C=C/Br)c(=O)[nH]c2=O)O1
selectivity ratio [1]: > 2960

SMILES: O=C(OC[C@H]1OC[C@@H](n2cc(/C=C/Br)c(=O)[nH]c2=O)O1)[C@@H]1CCCN1
selectivity ratio [1]: > 1930

SMILES: CCCCCCCCCCCCCCCCOCCCOP(=O)(OC[C@H]1OC[C@@H](n2cc(/C=C/Br)c(=O)[nH]c2=O)O1)Oc1ccccc1 (stereo not given in full)
EC50 (Human alphaherpesvirus 3 [24]): 0.526 µM
CC50 at 72 h [25]: 18.5 µM
selectivity ratio [1]: 35

SMILES: CC(C)C(=O)OCOP(=O)(OCOC(=O)C(C)C)OC[C@H]1OC[C@@H](n2cc(/C=C/Br)c(=O)[nH]c2=O)O1
EC50 (Human alphaherpesvirus 3 [2]): 0.008 µM
EC50 (Human alphaherpesvirus 3 [24]): 0.034 µM
CC50 at 72 h [25]: > 100 µM
selectivity ratio [1]: > 2920
EC50 (Human alphaherpesvirus 3 [26]): 0.04 µM
EC50 (Human alphaherpesvirus 3 [27]): > 2 µM
EC50 (Human alphaherpesvirus 3 [28]): > 2 µM

SMILES: CC(C)[C@@H](N)C(=O)OC[C@H]1OC[C@@H](n2cc(/C=C/Br)c(=O)[nH]c2=O)O1
CC50 [29]: > 200 µM
selectivity ratio [1]: > 3320

SMILES: CC[C@H](C)[C@H](N)C(=O)OC[C@H]1OC[C@@H](n2cc(/C=C/Br)c(=O)[nH]c2=O)O1
selectivity ratio [1]: > 1520

SMILES: CC(C)[C@H](N)C(=O)OC[C@H]1OC[C@@H](n2cc(/C=C/Br)c(=O)[nH]c2=O)O1
selectivity ratio [1]: > 709

EC50 (Human alphaherpesvirus 3 [30]): 0.25 µM
concentration at 20 min [32]: 5620 ng/mL
concentration at 40 min [33]: 4500 ng/mL
concentration at 1 h [34]: 6180 ng/mL
SMILES: O=c1[nH]c(=O)n([C@@H]2CO[C@H](CO)O2)cc1/C=C/Br
Activity (HFF): Non-Toxic
selectivity ratio [31]: > 909
selectivity ratio [1]: > 3880

SMILES: CC(C)(N)C(=O)OC[C@H]1OC[C@@H](n2cc(/C=C/Br)c(=O)[nH]c2=O)O1
selectivity ratio [1]: > 2600

SMILES: N[C@@H](Cc1ccc(O)cc1)C(=O)OC[C@H]1OC[C@@H](n2cc(/C=C/Br)c(=O)[nH]c2=O)O1
selectivity ratio [1]: > 826

SMILES: N[C@@H](Cc1c[nH]c2ccccc12)C(=O)OC[C@H]1OC[C@@H](n2cc(/C=C/Br)c(=O)[nH]c2=O)O1
selectivity ratio [1]: > 1550

SMILES: CCCCCCCCCCCCCCCCCCOCCOP(=O)(OC[C@H]1OC[C@@H](n2cc(/C=C/Br)c(=O)[nH]c2=O)O1)Oc1ccccc1 (stereo not given in full)
EC50 (Human alphaherpesvirus 3 [2]): 0.001 µM
EC50 (Human alphaherpesvirus 3 [24]): 0.1 µM
CC50 at 72 h [25]: 33.9 µM
selectivity ratio [1]: 339
EC50 (Human alphaherpesvirus 3 [26]): 0.82 µM
EC50 (Human alphaherpesvirus 3 [27]): > 2 µM
EC50 (Human alphaherpesvirus 3 [28]): > 2 µM
